From ChEMBL document CHEMBL1148313, “A new class of nonpeptide bradykinin B(2) receptor ligand, incorporating a 4-aminoquinoline framework. Identification of a key pharmacophore to determine species difference and agonist/antagonist profile” (J Med Chem, 2004)
pIC50: −log10 of the molar value.

Columns and labels:
[1] = molecular target: T1, B2 bradykinin receptor (Homo sapiens, UniProt P30411); assay: Inhibition of specific binding of [3H]BK at 1 nM to human bradykinin receptor B2 expressed in CHO cells by 50%.; format: cell-based
T1 sequence (P30411 whole entry): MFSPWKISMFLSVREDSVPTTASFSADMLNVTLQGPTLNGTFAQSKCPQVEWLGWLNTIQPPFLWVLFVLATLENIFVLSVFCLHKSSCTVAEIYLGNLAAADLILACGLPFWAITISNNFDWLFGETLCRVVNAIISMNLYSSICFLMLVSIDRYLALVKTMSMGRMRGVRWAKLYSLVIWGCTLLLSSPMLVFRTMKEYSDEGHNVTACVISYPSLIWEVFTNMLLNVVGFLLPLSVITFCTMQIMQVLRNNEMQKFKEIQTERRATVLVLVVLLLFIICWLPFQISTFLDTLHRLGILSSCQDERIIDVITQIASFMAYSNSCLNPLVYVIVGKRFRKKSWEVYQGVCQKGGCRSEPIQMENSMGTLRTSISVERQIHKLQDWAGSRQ
How it was run: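 Intact CHO (dhfr−) cells stably expressing human B2, seeded 3.0 × 10⁴/well for 1 day. Incubated with [3H]BK and compound 2 h at 4 °C in HEPES/N-methyl-D-glucamine buffer pH 7.2 with enalaprilat, bacitracin and 0.1% BSA. Cells lysed in SDS/NaOH and counted; nonspecific binding with 1 μM BK. Three experiments.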

[2] = molecular target: T2, B2 bradykinin receptor (Cavia porcellus, UniProt O70526); assay: Inhibition of specific binding of [3H]BK at 0.06 nM to bradykinin receptor B2 in guinea pig ileum membrane preparations by 50%.; format: cell membranes
T2 sequence (O70526 whole entry): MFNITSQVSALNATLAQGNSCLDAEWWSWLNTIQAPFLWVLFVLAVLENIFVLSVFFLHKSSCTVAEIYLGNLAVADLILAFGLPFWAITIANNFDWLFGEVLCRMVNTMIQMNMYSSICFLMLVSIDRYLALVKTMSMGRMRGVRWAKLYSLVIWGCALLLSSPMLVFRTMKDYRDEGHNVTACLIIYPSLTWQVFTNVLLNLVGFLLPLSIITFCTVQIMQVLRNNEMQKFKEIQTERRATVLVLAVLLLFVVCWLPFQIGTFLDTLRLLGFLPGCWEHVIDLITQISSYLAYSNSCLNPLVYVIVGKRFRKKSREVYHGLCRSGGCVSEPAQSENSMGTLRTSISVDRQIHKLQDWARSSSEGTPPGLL
How it was run: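 Ileum membranes from male Hartley guinea pigs, 0.2 mg protein/mL, in TES pH 6.8 containing phenanthroline, bacitracin, DTT, captopril and 0.1% BSA. Incubated with [3H]BK and compound at room temperature for 60 min. GF/B filtration, scintillation counting; nonspecific binding with 1 μM BK. Three experiments.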

[3] = test system: Cavia porcellus; assay: In vivo functional antagonistic activity in inhibiting BK (5 ug/kg, i.v.) induced bronchoconstriction in guinea pigs by 100 ug/kg iv administration
How it was run: (§1)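 Male Hartley guinea pigs (470–750 g), fasted overnight, pentobarbital 30 mg/kg i.p., ventilated 10 mL/kg at 60 breaths/min, alcuronium 0.5 mg/kg i.v., propranolol 10 mg/kg s.c. BK in saline/0.1% BSA i.v.; compound in 5% citric acid i.v. 25 min after first BK, BK repeated 5 min later. Peak insufflation pressure rise (Konzett–Rössler); % inhibition versus vehicle, n = 3–4.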

[4] = test system: Cavia porcellus; assay: In vivo functional antagonistic activity in inhibiting BK (5 ug/kg, i.v.) induced bronchoconstriction in guinea pigs by 10 ug/kg iv administration; how it was run: as §1
[5] = test system: CHO; assay: Relative agonistic activity in IP formation compared to BK (10 nM) IPs in CHO cells expressing the cloned human B2 receptor at 1 uM concentration; format: functional, Cricetulus griseus
How it was run: (§2)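 Human B2-CHO cells labeled 24 h with [3H]inositol (1 μCi/mL). Preincubated in PBS/0.2% BSA with 10 mM LiCl for 30 min at 37 °C, then compound for 30 min at 37 °C. Stopped with 5% TCA. IP1–IP3 separated on AG 1-X8 and counted. Basal counts subtracted; response expressed relative to 10 nM BK.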

[6] = test system: CHO; assay: Relative agonistic activity in IP formation compared to BK (10 nM) IPs in CHO cells expressing the cloned human B2 receptor at 10 uM concentration; format: functional, Cricetulus griseus; how it was run: as §2

| Compound | pIC50 [1] | pIC50 [2] | Inhibition [3] | Inhibition [4] | Relative agonistic activity [5] | Relative agonistic activity [6] |
| --- | --- | --- | --- | --- | --- | --- |
| CNC(=O)c1ccc(/C=C/C(=O)NCC(=O)N(C)c2ccc(Cl)c(COc3cccc4c(NCCN(C)C)cc(C)nc34)c2Cl)cc1 | 5.60 | 5.64 | – | – | – | – |
| CC(=O)Nc1ccc(/C=C/C(=O)NCC(=O)N(C)c2ccc(Cl)c(COc3cccc4c(N(C)C)cc(C)nc34)c2Cl)cn1.Cl | 8.38 | 8.20 | – | 89.4% | – | – |
| CNC(=O)c1ccc(/C=C/C(=O)NCC(=O)N(C)c2ccc(Cl)c(COc3cccc4c(N5CCOCC5)cc(C)nc34)c2Cl)cc1.Cl.Cl.Cl.Cl | 8.57 | 7.92 | – | – | 0.9% | -1.9% |
| CNC(=O)c1ccc(/C=C/C(=O)NCC(=O)N(C)c2ccc(Cl)c(COc3cccc4c(N5CCN(C)CC5)cc(C)nc34)c2Cl)cc1 | 7.01 | 5.82 | – | – | – | – |
| Cc1cc(N(C)C)c2cccc(OCc3c(Cl)ccc(N(C)C(=O)CNC(=O)/C=C/c4ccc(C(=O)N(C)C)nc4)c3Cl)c2n1.Cl.Cl.Cl.Cl | 8.40 | 8.09 | – | 89.7% | – | – |
| CC(=O)Nc1ccc(/C=C/C(=O)NCC(=O)N(C)c2ccc(Cl)c(COc3cccc4c(N(C)C)cc(C)nc34)c2Cl)cc1C.Cl.Cl.Cl.Cl | 8.32 | 7.68 | 94.7% | – | – | – |
| Cc1cc(N(C)C)c2cccc(OCc3c(Cl)ccc(N(C)C(=O)CNC(=O)/C=C/c4ccc(C(=O)N(C)C)cc4)c3Cl)c2n1.Cl.Cl | – | – | – | 73.4% | – | – |
| CNC(=O)c1ccc(/C=C/C(=O)NCC(=O)N(C)c2ccc(Cl)c(COc3cccc4c(NCCOC)cc(C)nc34)c2Cl)cc1 | 7.39 | 7.31 | – | – | – | – |
| CNC(=O)c1ccc(/C=C/C(=O)NCC(=O)N(C)c2ccc(Cl)c(COc3cccc4c(N5CCCCCC5)cc(C)nc34)c2Cl)cc1 | 7.43 | 6.08 | – | – | – | – |
| CNC(=O)c1ccc(/C=C/C(=O)NCC(=O)N(C)c2ccc(Cl)c(COc3cccc4c(N5CCCC5)cc(C)nc34)c2Cl)cc1 | 7.06 | 5.64 | – | – | – | – |
| CNC(=O)c1ccc(/C=C/C(=O)NCC(=O)N(C)c2ccc(Cl)c(COc3cccc4c(N(CCOC)CCOC)cc(C)nc34)c2Cl)cc1 | 7.72 | 6.25 | – | – | – | – |
| Cc1cc(N(C)C)c2cccc(OCc3c(Cl)ccc(N(C)C(=O)CNC(=O)/C=C/c4ccc(C(=O)NCc5ccccn5)cc4)c3Cl)c2n1.Cl | 8.23 | 7.55 | 97.3% | – | – | – |

The remaining compounds from weak to strong by pIC50 [1], led by results:

| pIC50 [1] | pIC50 [2] | Compound | Inhibition [3] | Inhibition [4] | Relative agonistic activity [5] | Relative agonistic activity [6] |
| --- | --- | --- | --- | --- | --- | --- |
| 8.60 | 7.40 | Cc1cc(N2CCCCC2)c2cccc(OCc3c(Cl)ccc(N(C)C(=O)CNC(=O)/C=C/c4ccc(C(=O)NCc5ccccn5)cc4)c3Cl)c2n1.Cl | 72.6% | – | – | – |
| 8.66 | 7.92 | Cc1cc(N(C)C)c2cccc(OCc3c(Cl)ccc(N(C)C(=O)CNC(=O)Nc4cccc(C(=O)Nc5ccncc5)c4)c3Cl)c2n1.Cl | 97.7% | – | – | – |
| 8.70 | 8.25 | CNC(=O)c1ccc(/C=C/C(=O)NCC(=O)N(C)c2ccc(Cl)c(COc3cccc4c(N(C)C)cc(C)nc34)c2Cl)cc1OC.Cl.Cl.Cl.Cl | – | 88.7% | – | – |
| 8.74 | 7.19 | CC(=O)Nc1ccc(/C=C/C(=O)NCC(=O)N(C)c2ccc(Cl)c(COc3cccc4c(N5CCOCC5)cc(C)nc34)c2Cl)cn1 | 47.8% | – | – | – |
| 8.74 | 7.89 | Cc1cc(N2CCOCC2)c2cccc(OCc3c(Cl)ccc(N(C)C(=O)CNC(=O)/C=C/c4ccc(N5CCCC5=O)cc4)c3Cl)c2n1.Cl.Cl.Cl.Cl | – | – | 6% | 9.2% |
| 8.80 | 8.92 | CNC(=O)c1ccc(/C=C/C(=O)NCC(=O)N(C)c2ccc(Cl)c(COc3cccc4c(N(C)C)cc(C)nc34)c2Cl)cn1.Cl | – | 85.5% | – | – |
| 8.80 | 7.12 | Cc1cc(N2CCCCC2)c2cccc(OCc3c(Cl)ccc(N(C)C(=O)CNC(=O)/C=C/c4ccc(NC(=O)c5ccncc5)cc4)c3Cl)c2n1.Cl | – | – | 5.6% | 5.3% |
| 8.92 | 7.55 | Cc1cc(N2CCCCC2)c2cccc(OCc3c(Cl)ccc(N(C)C(=O)CNC(=O)/C=C/c4ccc(N5CCCC5=O)cc4)c3Cl)c2n1.Cl.Cl.Cl.Cl | – | – | 14.8% | 18.7% |
| 8.96 | 7.07 | CNC(=O)c1ccc(/C=C/C(=O)NCC(=O)N(C)c2ccc(Cl)c(COc3cccc4c(N5CCOCC5)cc(C)nc34)c2Cl)cn1.Cl | 72.3% | – | – | – |
| 8.96 | 7.17 | CNC(=O)c1ccc(/C=C/C(=O)NCC(=O)N(C)c2ccc(Cl)c(COc3cccc4c(N5CCCCC5)cc(C)nc34)c2Cl)cc1.Cl.Cl.Cl.Cl | – | – | 4.4% | 4.2% |
| 9.00 | 7.54 | Cc1cc(N2CCOCC2)c2cccc(OCc3c(Cl)ccc(N(C)C(=O)CNC(=O)/C=C/c4ccc(NC(=O)c5ccncc5)cc4)c3Cl)c2n1.Cl | – | – | -0.1% | 0.9% |
| 9.06 | 7.37 | Cc1cc(N2CCOCC2)c2cccc(OCc3c(Cl)ccc(N(C)C(=O)CNC(=O)/C=C/c4ccc(C(=O)N(C)C)cc4)c3Cl)c2n1 | – | – | – | – |
| 9.12 | 7.52 | Cc1cc(N2CCCCC2)c2cccc(OCc3c(Cl)ccc(N(C)C(=O)CNC(=O)/C=C/c4ccc(C(=O)N(C)C)cc4)c3Cl)c2n1.Cl.Cl.Cl.Cl | – | – | 17.2% | 21.8% |
| 9.15 | 8.29 | Cc1cc(N(C)C)c2cccc(OCc3c(Cl)ccc(N(C)C(=O)CNC(=O)/C=C/c4ccc(C(=O)Nc5ccncc5)cc4)c3Cl)c2n1.Cl | – | 86.3% | – | – |
| 9.19 | 7.43 | Cc1cc(N2CCOCC2)c2cccc(OCc3c(Cl)ccc(N(C)C(=O)CNC(=O)/C=C/c4ccc(C(=O)Nc5ccncc5)cc4)c3Cl)c2n1.Cl | 91.8% | 46.2% | – | – |
| 9.28 | 6.62 | Cc1cc(N2CCCCC2)c2cccc(OCc3c(Cl)ccc(N(C)C(=O)CNC(=O)/C=C/c4ccc(C(=O)Nc5ccncc5)cc4)c3Cl)c2n1.Cl | – | – | 5.7% | 12.7% |
| 9.33 | 8.16 | Cc1cc(N(C)C)c2cccc(OCc3c(Cl)ccc(N(C)C(=O)CNC(=O)/C=C/c4ccc(NC(=O)c5ccncc5)cc4)c3Cl)c2n1.Cl | – | 59% | – | – |
